Compound activity from PubChem BioAssay.
Most compounds without a hit are left out; they make up all but 2% or so of the library.
PKA-R1A act – activators of PKA-R1A complex; PKA-R1A dissociation, Cy5-IP20 fluorescence polarization; scaled: DMSO 0%, 113 µM cGMP 100%; activation, % at 11.4 µM; 0.083% of 340,000 active; AID 504707;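 active = percent activation above the mean of all tested compounds plus 3 SD, cut at about 19% in these data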;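 also: higher means more PKAc released from R1A so a rise in polarization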
NTR1 ag – activates human neurotensin receptor 1 | P30989 | NTR1-U2OS beta-arrestin-GFP spot imaging, agonist mode | activation, % at 20 µM | 0.17% of 330,000 active | AID 493036;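 active = activation at or above 40% of the spot to cytoplasm intensity ratio, with at least 20 cells analyzed; inconclusive = wells under 20 cells, flagged as cytotoxic or low count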;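 also: 0% = DMSO without peptide and 100% = 100 nM NTR1 peptide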
Target sequence (P30989 whole entry, looked up): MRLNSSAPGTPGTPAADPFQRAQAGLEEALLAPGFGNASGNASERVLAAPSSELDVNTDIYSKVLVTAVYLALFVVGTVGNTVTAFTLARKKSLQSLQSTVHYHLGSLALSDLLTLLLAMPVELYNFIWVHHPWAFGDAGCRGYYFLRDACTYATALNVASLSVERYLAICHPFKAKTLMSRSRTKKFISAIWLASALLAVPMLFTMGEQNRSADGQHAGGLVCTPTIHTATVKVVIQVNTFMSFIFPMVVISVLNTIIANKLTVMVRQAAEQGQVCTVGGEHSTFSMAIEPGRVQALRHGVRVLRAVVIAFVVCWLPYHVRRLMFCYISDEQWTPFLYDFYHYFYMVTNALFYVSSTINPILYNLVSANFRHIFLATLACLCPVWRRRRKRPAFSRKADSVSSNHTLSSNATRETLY
PKA-R2B activ – activates the human PKA-R2B holoenzyme complex. PKA-R2B holoenzyme dissociation, Cy5-IP20 fluorescence polarization; R2B truncated from residue 108, S112A mutant; 0% DMSO only, 100% 113 µM cGMP. activation, % at 11.4 µM. 0.079% of 340,000 active;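 active = activation above a cutoff set at the mean over all compounds plus 3 SD, cut at about 18% in these data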;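 also: higher means more holoenzyme dissociation and a rise in polarization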
CAL PDZ FP-1 – CAL PDZ (human) peptide binding inhibition | AID 602252 | inhibition, % at 24.9 µM | purified CAL PDZ, TMR-peptide fluorescence polarization, 1 h | Q9HD26 | 0.92% of 300,000 active;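 active = mean inhibition of at least 30% with at least half of replicates also reaching 30%; inconclusive = no clear call, values can overlap the other calls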;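 also: 0% = DMSO neutral control and 100% = excess unlabeled competitor peptide PRC23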
CAL PDZ FP-2 – human CAL PDZ-peptide interaction inhibition. Q9HD26. purified CAL PDZ, TMR-peptide fluorescence polarization, 1 h. inhibition, % at 20 µM. 0.02% of 330,000 active. AID 504414;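 active = highest replicate inhibition of at least 40%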;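 also: plate controls were DMSO neutral control wells for no effect and unlabeled competitor peptide control wells for full effect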
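System: purified tagged CAL PDZ domain construct (CerCALP). Schedule: 1 h incubation at room temperature before polarization reading. Medium: 25 mM sodium phosphate pH 7.4, 150 mM NaCl, TCEP, IgG, Thesit. Read-out: percent inhibition from loss of millipolarization. Measured by: FP readout, S and P plane fluorescence. Probe or stimulus: fluorescent TMR peptide probe.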
dFosB act-1 – mouse delta FosB homodimer activation | 0.99% of 340,000 active | activation, % at 25 µM | AID 493131 | purified delta FosB, TAMRA-CDK5 oligo fluorescence polarization; percent of positive-control signal above neutral wells | P13346;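 active = mean activation above about 17%, with every replicate also reaching it, limit read from the data, passing the limit was not always enough; inconclusive = only one of the two conditions met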
dFosB act-2 – delta FosB (mouse) homodimer activation | shares compounds with dFosB act-1 | purified delta FosB, TAMRA-CDK5 oligo fluorescence polarization; normalised: neutral wells 0, positive control 100 | activation, % at 24.9 µM | 2,400 tested, under 10 active;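 active = highest replicate activation at or above 34% and every replicate reaching that threshold; inconclusive = meets only one of the two criteria; inactive = meets neither criterion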;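 also: higher polarization means more probe DNA bound by delta FosB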
The depositor's hits bear a star; ? = inconclusive; . = no result shown.

SMILES	PKA-R1A act	NTR1 ag	PKA-R2B activ	CAL PDZ FP-1	CAL PDZ FP-2	dFosB act-1	dFosB act-2
C#CCn1c(=NC(=O)c2sc3ccccc3c2Cl)sc2cc(S(N)(=O)=O)ccc21	4.6	.	4.3	-5.3	-2.4	77.4*	-1.1
COC(=O)c1ccc(NC(=O)C(=O)c2c[nH]c3ccccc23)cc1	-4.5	-0.1	-0.6	-0.7	-0.2	71.8*	7.0
CCN(C(=O)COC(=O)/C=C/c1cccc([N+](=O)[O-])c1)c1c(N)n(Cc2ccccc2)c(=O)[nH]c1=O	-9.6	-1.9	-1.9	1.9	-0.4	-2.1	.
CCCCn1c(N)c(N(CC(C)C)C(=O)C2CCN(C(=O)c3ccc(F)cc3)CC2)c(=O)[nH]c1=O	-2.0	0.7	7.4	-5.0	-2.0	-4.4	.
COc1ccc(-n2nc(C(=O)NCC(=O)Nc3cccc(Cl)c3)c3ccccc3c2=O)cc1	-3.3	1.2	-0.3	0.6	-3.1	39.4*	5.3
Cc1ccc(NC(=O)COC(=O)CN2C(=O)c3ccccc3C2=O)cc1	3.0	4.6	-2.7	-4.6	-0.6	4.0	.
CN(c1ccccc1)S(=O)(=O)c1nnc(NC(=O)COc2ccccc2F)s1	-4.2	1.4	-2.6	3.9	-0.9	33.4*	8.1
CS(=O)(=O)c1ccc(Cl)c(C(=O)Nc2ccc3nc(N4CCOCC4)sc3c2)c1	-3.3	0.4	-3.5	-10.4	-0.5	-1.0	.
CC(C)CNC(=O)C(=O)NCCCN1CCOCC1	-2.4	0.8	-3.5	-0.9	-1.5	0.0	.
Nn1c(SCc2ccccn2)nncc1=O	-3.2	-1.4	-5.8	-4.0	-1.7	-1.7	.
CCC(=O)c1cn(CC(=O)Nc2ccc(OC)cc2)c2ccccc12	3.6	0.1	0.8	.	0.4	-1.6	.
Cc1ccc(NC(=O)CSCC(=O)NNC(=O)c2ccoc2C)cc1	7.0	-0.1	1.5	-0.4	-3.5	-7.9	.
Cc1ccc2nc(NC(=O)c3ccc4ncsc4c3)sc2c1	-6.2	-0.5	6.2	.	-1.6	21.7*	-9.6
O=C(Cn1nc(C(=O)O)c2ccccc2c1=O)Nc1ccc(F)cc1F	-1.1	-1.3	1.3	-4.3	-2.6	25.6*	3.2
Cc1ccc(CNC(=O)c2nnn(CC(=O)Nc3cccc(C)c3C)c2N)cc1	-8.4	0.5	-13.8	-1.4	-3.5	65.6*	-1.4
O=C(NNC(=O)c1ccc(-c2ccccc2)cc1)Nc1ccc(F)cc1F	-1.3	-0.7	-5.4	3.0	-1.1	30.0*	-3.0
CCOc1ccc(N(Cc2ccc(OC)cc2)C(=O)c2ccco2)cc1	-0.8	0.0	-7.0	-0.5	-1.2	-2.3	.
Cc1ccc2nc(-c3ccc(SCC(=O)Nc4nc(C)cs4)nc3)[nH]c2c1	-5.7	10.2	-16.8	.	0.4	33.0*	4.7
Cc1cccc(C(=O)NC(=S)Nc2c(C)n(C)n(-c3ccccc3)c2=O)c1	-2.4	.	-11.4	-1.9	-5.0	-6.4	.
N#C/C(=C\c1c(N2CCN(c3ccccc3)CC2)nc2ccccn2c1=O)S(=O)(=O)c1ccccc1	3.8	5.4	-11.5	-0.5	-1.7	-10.5	.
CN(C)CCCN(C(=O)c1ccc(C(=O)c2ccccc2)cc1)c1nc2ccc(F)cc2s1	-4.5	15.9	-14.6	-2.1	-4.4	30.0*	-0.3
CC(OC(=O)c1cc(-c2cccnc2)nc2ccccc12)C(=O)Nc1ccc2ccccc2c1 (centres undefined)	-8.4	12.8	-7.0	-3.4	-0.6	43.6*	6.7
COCCCN(C(=O)CSc1nc2ccccc2c(=O)n1C)c1c(N)n(Cc2ccccc2)c(=O)[nH]c1=O	5.0	.	8.7	-4.2	0.0	-17.4	.
CCOC(=O)C1(C)Oc2ccccc2C(c2ccc(OC)cc2)=C1C(=O)OC (centres undefined)	3.5	1.4	4.7	-0.6	0.4	-6.3	.
COc1ccc(N(C(=O)c2snc(C(N)=O)c2N)C(C(=O)NC2CCCC2)c2ccc(F)cc2)c(OC)c1 (centres undefined)	-15.1	0.6	4.9	-12.5	-2.1	32.4*	-6.5
SMILES	PKA-R1A act	NTR1 ag	PKA-R2B activ	CAL PDZ FP-1	CAL PDZ FP-2	dFosB act-1	dFosB act-2
C=CCOC1=CS(=O)(=O)N(Cc2ccc(Br)cc2)c2ccc(Br)cc21	-16.3	3.7	-4.1	0.3	0.3	-9.2	.
O=C(O)CC1NC(=S)N(Cc2ccccc2)C1=O (centres undefined)	0.0	.	4.3	.	.	.	.
Cc1ccc(-c2nn(CC(=O)NC(C)c3ccccc3)c(=O)c3ccccc23)cc1 (centres undefined)	-6.6	1.8	-24.4	-4.8	-4.0	27.7*	-22.1
Cc1ccc(NC(=O)CS(=O)CC(=O)N(c2ccccc2F)C(C)C(=O)NC2CCCC2)cc1 (centres undefined)	1.9	0.8	-5.8	-5.2	-2.2	-2.3	.
O=C(Nc1ccc(-c2nc3ccccc3o2)cc1)c1ccc2c(c1)OCO2	-11.5	8.2	-14.6	-2.6	-1.4	?	.
COc1cccc(S(=O)(=O)Nc2ccc3c(c2)[C@H]2C[C@H](CC(=O)N[C@@H](C)c4ccccc4)O[C@H](CO)[C@H]2O3)c1	4.3	.	10.4	.	.	.	.
COC(=O)C[C@H]1C[C@H]2c3cc(NC(=O)Nc4ccc(F)cc4)ccc3O[C@H]2[C@@H](CO)O1	-10.8	.	6.3	.	.	.	.
COc1cc(/C=N/NC(=S)NC(C)C)ccc1OCC(=O)Nc1c(C)cc(C)cc1C	-1.8	17.3	-2.7	-3.0	-3.1	29.1*	-0.1
COC(=O)c1ccc(CN2CCCC(CNC(=O)Cc3ccc(OC)cc3)C2)cc1 (centres undefined)	1.6	0.2	0.2	-4.0	0.2	-4.8	.
O=C(N/N=C/c1ccc2c(c1)OCO2)c1ccc(NC(=O)c2ccc(F)cc2)cc1	6.5	1.7	1.8	-0.2	-0.3	103.1*	-1.5
O=C(CCCCCn1c(=S)[nH]c2ccc(Br)cc2c1=O)NCC1CCCO1 (centres undefined)	-4.4	1.8	-4.9	2.0	-1.7	-4.0	.
COc1ccc(/C=N/NC(=O)C2c3ccccc3-c3ccccc32)cc1	-9.7	0.0	-5.8	-3.8	-1.3	21.9*	0.0
CC(=O)c1ccc(NC(=O)Cn2cnc(S(=O)(=O)N3CCC(C)CC3)c2)cc1	-1.3	-0.3	-9.9	-2.9	-1.1	35.2*	-2.1
COc1nc(NC2OC(CO)C(O)C(O)C2O)c(N)c(=O)[nH]1 (centres undefined)	3.2	.	12.1	-2.3	-0.7	-5.9	.
CCOC(=O)c1ccc(-n2cccc2/C=C2\NC(=O)NC2=O)cc1	-6.2	-0.3	10.4	-1.5	1.9	30.1*	6.6
